Measurements: PMC3169095 (Biochemistry, 2011)

What was measured:
Assay type in all cases: cell-based
Piezo1 [1] = target: T1, Piezo1 (Mus musculus, UniProt E2JF22); conditions: 3.0 μM; Piezo1 in HEK293 cells; n=3 S.D.; SD
TREK-1 = assay: Outside-out patch recording of mechanosensitive TREK-1 currents; conditions: extracellular peptide; outside-out patches of cells transfected with TREK-1
Summary of the method: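 HEK293 cells transfected with TREK-1 plasmid (250 ng, FuGENE) were recorded 24-48 h later in outside-out patches at room temperature. Extracellular (mM): 145 NaCl, 5 KCl, 3 MgCl2, 10 HEPES, 0.1 CaCl2, pH 7.3. Internal: 133 KCl, 10 HEPES, 5 EGTA, 3 MgCl2. Pressure pulses came from a high-speed pressure clamp. D and L peptide forms were perfused. Sampling was 10 kHz, filtered at 2 kHz.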

Piezo1 [2] = target: T1, Piezo1; assay: Outside-out patch recording of pressure-evoked Piezo1 currents

T1 sequence (E2JF22 whole entry): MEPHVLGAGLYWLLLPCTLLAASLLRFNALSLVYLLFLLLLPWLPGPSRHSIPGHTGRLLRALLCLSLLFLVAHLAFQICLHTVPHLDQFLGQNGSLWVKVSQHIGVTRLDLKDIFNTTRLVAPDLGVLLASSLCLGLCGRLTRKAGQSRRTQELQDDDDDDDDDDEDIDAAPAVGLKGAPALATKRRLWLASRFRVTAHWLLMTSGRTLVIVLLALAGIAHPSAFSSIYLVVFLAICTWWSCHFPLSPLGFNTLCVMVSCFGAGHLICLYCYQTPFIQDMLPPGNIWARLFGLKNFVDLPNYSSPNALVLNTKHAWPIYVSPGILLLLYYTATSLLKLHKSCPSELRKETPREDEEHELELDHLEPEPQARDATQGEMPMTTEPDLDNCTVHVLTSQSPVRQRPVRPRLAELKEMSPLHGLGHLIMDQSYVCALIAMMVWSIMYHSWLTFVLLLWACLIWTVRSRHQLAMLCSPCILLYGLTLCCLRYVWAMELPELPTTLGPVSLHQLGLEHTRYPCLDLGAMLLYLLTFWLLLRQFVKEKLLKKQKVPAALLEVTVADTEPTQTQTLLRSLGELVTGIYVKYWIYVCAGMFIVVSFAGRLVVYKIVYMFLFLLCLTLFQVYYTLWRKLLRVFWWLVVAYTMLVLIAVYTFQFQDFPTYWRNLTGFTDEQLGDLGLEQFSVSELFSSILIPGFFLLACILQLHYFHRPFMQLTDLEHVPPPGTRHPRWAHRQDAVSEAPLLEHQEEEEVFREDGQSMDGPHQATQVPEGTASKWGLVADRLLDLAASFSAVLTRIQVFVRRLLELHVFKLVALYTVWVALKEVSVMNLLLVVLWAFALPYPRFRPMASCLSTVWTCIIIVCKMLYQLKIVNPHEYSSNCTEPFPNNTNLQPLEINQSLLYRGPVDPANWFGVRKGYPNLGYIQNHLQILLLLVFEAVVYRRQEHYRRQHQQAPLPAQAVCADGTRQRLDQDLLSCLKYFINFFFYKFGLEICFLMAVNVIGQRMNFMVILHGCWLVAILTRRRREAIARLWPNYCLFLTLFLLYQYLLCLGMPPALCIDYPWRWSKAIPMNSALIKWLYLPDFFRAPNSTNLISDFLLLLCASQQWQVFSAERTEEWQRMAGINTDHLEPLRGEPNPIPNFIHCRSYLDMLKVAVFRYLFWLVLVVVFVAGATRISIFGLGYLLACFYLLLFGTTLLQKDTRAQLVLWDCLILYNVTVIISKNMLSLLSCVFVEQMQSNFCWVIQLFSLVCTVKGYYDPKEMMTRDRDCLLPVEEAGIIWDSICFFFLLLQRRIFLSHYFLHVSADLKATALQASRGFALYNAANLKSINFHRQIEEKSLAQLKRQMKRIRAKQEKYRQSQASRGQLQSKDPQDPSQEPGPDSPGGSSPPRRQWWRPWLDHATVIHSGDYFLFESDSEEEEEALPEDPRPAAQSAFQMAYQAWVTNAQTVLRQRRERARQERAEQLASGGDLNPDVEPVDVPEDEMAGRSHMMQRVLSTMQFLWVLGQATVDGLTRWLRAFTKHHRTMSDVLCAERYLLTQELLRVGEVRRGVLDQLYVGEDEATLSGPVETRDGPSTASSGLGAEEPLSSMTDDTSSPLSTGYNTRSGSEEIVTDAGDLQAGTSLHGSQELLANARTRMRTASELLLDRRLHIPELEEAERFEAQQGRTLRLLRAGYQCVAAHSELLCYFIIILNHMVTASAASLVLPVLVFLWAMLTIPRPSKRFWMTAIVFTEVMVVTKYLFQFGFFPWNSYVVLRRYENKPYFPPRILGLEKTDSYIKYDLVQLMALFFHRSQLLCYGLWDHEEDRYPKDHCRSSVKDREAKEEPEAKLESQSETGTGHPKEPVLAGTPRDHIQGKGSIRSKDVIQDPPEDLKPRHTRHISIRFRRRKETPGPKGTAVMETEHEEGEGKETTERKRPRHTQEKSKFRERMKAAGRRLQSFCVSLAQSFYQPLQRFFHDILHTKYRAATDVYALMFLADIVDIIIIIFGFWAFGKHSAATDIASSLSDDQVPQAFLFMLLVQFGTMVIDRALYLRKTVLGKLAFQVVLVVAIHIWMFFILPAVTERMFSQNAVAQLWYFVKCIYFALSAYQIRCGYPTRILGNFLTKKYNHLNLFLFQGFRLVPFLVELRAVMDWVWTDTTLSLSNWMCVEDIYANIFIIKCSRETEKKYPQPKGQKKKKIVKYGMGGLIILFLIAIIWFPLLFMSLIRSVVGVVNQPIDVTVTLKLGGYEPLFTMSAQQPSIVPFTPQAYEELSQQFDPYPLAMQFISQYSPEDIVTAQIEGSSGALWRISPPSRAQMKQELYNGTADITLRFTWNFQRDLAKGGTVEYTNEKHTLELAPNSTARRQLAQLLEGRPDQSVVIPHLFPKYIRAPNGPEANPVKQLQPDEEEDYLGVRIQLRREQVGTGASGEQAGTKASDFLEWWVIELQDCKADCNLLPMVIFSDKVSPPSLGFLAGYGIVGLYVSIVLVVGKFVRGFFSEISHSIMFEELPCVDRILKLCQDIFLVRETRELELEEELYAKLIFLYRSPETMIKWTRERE

Compound: D-GsMTx4
- inhibition of whole cell mechanosensitive currents (Piezo1 [1]): 70±6%
- inhibition of TREK-1 mechanosensitive currents (TREK-1): no inhibition
- inhibition of peak currents (Piezo1 [2]; outside-out patches, 2.5 μM, n=5, Figure 1C, normalized data): 29 ± 9%

Compound: [H]/N=C(/N)N[C@H]1[C@H](O)[C@@H](O)[C@H](O[C@@H]2O[C@@H](C)[C@](O)(C=O)[C@H]2O[C@@H]2O[C@@H](CO)[C@H](O)[C@@H](O)[C@@H]2NC)[C@@H](N/C(N)=N\[H])[C@@H]1O [streptomycin]
- mode of inhibition of Piezo1 (Piezo1 [2]; 1 mM applied for 90 seconds to resting outside-out patches, Figure S2 B): open channel blocker
